pIC50: −log10 of the molar value. Values after ≈ are worked out from the molar mass of the structure shown. Active and inactive are the calls of the source. The rule behind the calls is not given here.
How the values were obtained:
L5178Y = assay: Cytotoxicity against mouse L5178Y cells by MTT assay; format: functional, cell-based
In short: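 MTT proliferation assay on the L5178Y murine lymphoma line, run three times; kahalalide F as positive control and 0.1% DMSO in medium as negative control.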

Staphylococcus aureus [1] = assay: Antibacterial activity against Staphylococcus aureus ATCC 25923 by broth microdilution method; format: functional
Staphylococcus aureus [2] = assay: Antibacterial activity against methicilin-resistant Staphylococcus aureus ATCC 700699 by broth microdilution method; format: functional; conditions: Mu50
In short: (§1)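 MIC determined by broth microdilution following CLSI recommendations, with moxifloxacin as positive control and DMSO as negative control.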

Enterococcus faecalis [3] = assay: Antibacterial activity against Enterococcus faecalis ATCC 29212 by broth microdilution method; format: functional; in short: as §1
Enterococcus faecalis [4] = assay: Antibacterial activity against vancomycin-resistant Enterococcus faecalis ATCC 51299 by broth microdilution method; format: functional; in short: as §1
Enterococcus faecium [5] = assay: Antibacterial activity against Enterococcus faecium ATCC 35667 by broth microdilution method; format: functional
In short: (§2)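 MIC by broth microdilution following CLSI recommendations; moxifloxacin as positive control, DMSO as negative control.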

Enterococcus faecium [6] = assay: Antibacterial activity against Enterococcus faecium ATCC 700221 by broth microdilution method; format: functional; in short: as §2
[7] = tested on: Mycobacterium tuberculosis; assay: Antibacterial activity against Mycobacterium tuberculosis by broth microdilution method; format: functional
Acinetobacter baumannii = assay: Antibacterial activity against Acinetobacter baumannii ATCC BAA1605 by broth microdilution method; format: functional; in short: as §2
MRC5 = assay: Cytotoxicity against human MRC5 cells after 48 hrs by resazurin dye-based fluorescence analysis; format: cell-based; conditions: MRC5, 48 h
THP-1 = assay: Cytotoxicity against human THP1 cells after 48 hrs by resazurin dye-based fluorescence analysis; format: cell-based; conditions: THP-1, 48 h

SMILES | pIC50 (L5178Y) | MIC (Staphylococcus aureus [1]) | MIC (Staphylococcus aureus [2]) | MIC (Enterococcus faecalis [3]) | MIC (Enterococcus faecalis [4]) | MIC (Enterococcus faecium [5]) | MIC (Enterococcus faecium [6]) | MIC [7] | MIC (Acinetobacter baumannii) | pIC50 (MRC5) | pIC50 (THP-1) | Activity (L5178Y)
COc1cc2c(cc1OC)-c1c(oc3c4c(ccc3c1=O)OC(C)(C)C=C4)CO2 [DEHYDRODEGUELIN] | 4.99 |  |  |  |  |  |  |  |  |  |  | 
COC1=CC(=O)[C@]2(C=C1OC)OC[C@H]1Oc3c4c(cc(O)c3C(=O)[C@H]12)OC(C)(C)C=C4 | 5.89 |  |  |  |  |  |  |  |  |  |  | 
CC(C)=CCC/C(C)=C/Cc1c(O)cc(/C=C/c2ccccc2)cc1O [AMORPHASTILBOL] |  | 6.3 µM (≈ 2.2 µg/mL) | 3.1 µM (≈ 1.08 µg/mL) | 12.5 µM (≈ 4.36 µg/mL) | 6.3 µM (≈ 2.2 µg/mL) | 6.3 µM (≈ 2.2 µg/mL) | 6.3 µM (≈ 2.2 µg/mL) | > 50 µM | > 50 µM | 4.30 | 4.60 | inactive
C=C(CO)[C@H]1Cc2c(ccc3c2O[C@@H]2COc4cc(OC)c(OC)cc4[C@]2(O)C3=O)O1 [DABINOL] | 6.70 |  |  |  |  |  |  |  |  |  |  | 
CC(C)=CCC/C(C)=C/Cc1c(O)cc(O)c2c1O[C@H](c1ccccc1)[C@H](O)C2=O |  | 100 µM (≈ 40.8 µg/mL) | 100 µM (≈ 40.8 µg/mL) | 50 µM (≈ 20.4 µg/mL) | 100 µM (≈ 40.8 µg/mL) | 100 µM (≈ 40.8 µg/mL) | 100 µM (≈ 40.8 µg/mL) | > 50 µM | > 50 µM | 4.00 | 4.00 | 
COC1=C[C@]2(OC[C@H]3Oc4c(ccc5c4C=CC(C)(C)O5)C(=O)[C@H]32)C(=O)CC1=O | 5.12 |  |  |  |  |  |  |  |  |  |  | 
COc1cc2c(cc1OC)[C@@H]1C(=O)c3ccc4c(c3O[C@@H]1CO2)C[C@H](C(C)(C)O)O4 [DALPANOL] | 6.15 |  |  |  |  |  |  |  |  |  |  | 
COc1cc(O)c2c(c1)O[C@@H]1COc3cc(OC)c(OC)cc3[C@@H]1C2=O | 6.70 |  |  |  |  |  |  |  |  |  |  | 
COc1c(N2C[C@@H]3CCCN[C@@H]3C2)c(F)cc2c(=O)c(C(=O)O)cn(C3CC3)c12 [MOXIFLOXACIN] |  | < 0.9 µM | 3.8 µM (≈ 1.53 µg/mL) | 0.9 µM (≈ 0.361 µg/mL) | 0.9 µM (≈ 0.361 µg/mL) | 1.9 µM (≈ 0.763 µg/mL) | 7.8 µM (≈ 3.13 µg/mL) |  |  |  |  | 
CC(C)=CCC/C(C)=C/Cc1c(O)cc(/C=C/c2ccccc2)c(C(=O)O)c1O |  | 12.5 µM (≈ 4.91 µg/mL) | 12.5 µM (≈ 4.91 µg/mL) | 25 µM (≈ 9.81 µg/mL) | 25 µM (≈ 9.81 µg/mL) | 25 µM (≈ 9.81 µg/mL) | 25 µM (≈ 9.81 µg/mL) | > 50 µM | > 50 µM | 4.00 | 4.00 | inactive
C=C(C)[C@@H](O)CC/C(C)=C/Cc1c(OC)cc(CCc2ccccc2)c(C(=O)O)c1O |  |  |  |  |  |  |  |  |  |  |  | inactive
CC(C)=CCC/C(C)=C/Cc1c(O)cc(/C=C\c2ccccc2)c(C(=O)O)c1O |  | 50 µM (≈ 19.6 µg/mL) | 100 µM (≈ 39.2 µg/mL) | 50 µM (≈ 19.6 µg/mL) | 100 µM (≈ 39.2 µg/mL) | 50 µM (≈ 19.6 µg/mL) | 100 µM (≈ 39.2 µg/mL) | > 50 µM | > 50 µM | 4.00 | 4.00 | inactive
COc1ccc(-c2coc3c(C/C=C(\C)CCC=C(C)C)c(O)cc(O)c3c2=O)cc1O |  | 100 µM (≈ 43.7 µg/mL) | 100 µM (≈ 43.7 µg/mL) | 50 µM (≈ 21.8 µg/mL) | 100 µM (≈ 43.7 µg/mL) | 25 µM (≈ 10.9 µg/mL) | 25 µM (≈ 10.9 µg/mL) | > 50 µM | > 50 µM | 4.30 | 4.30 | 
COc1cc2c(cc1OC)[C@@H]1C(=O)c3ccc4c(c3O[C@@H]1CO2)C[C@H](C(C)(C)O[C@@H]1O[C@H](CO)[C@@H](O)[C@H](O)[C@H]1O)O4 | 5.77 |  |  |  |  |  |  |  |  |  |  | 
COc1cc2c(cc1OC)[C@@H]1C(=O)c3ccc4c(c3O[C@@H]1CO2)C=CC(C)(C)O4 [DEGUELIN] | 6.70 |  |  |  |  |  |  |  |  |  |  | 
COc1cc(/C=C/c2ccccc2)cc(OC)c1C/C=C(\C)CCC=C(C)C |  | > 100 µM | > 100 µM | > 100 µM | > 100 µM | 100 µM (≈ 37.7 µg/mL) | > 100 µM | > 50 µM | > 50 µM | 4.00 | 4.00 | inactive
CC(C)=CCC/C(C)=C\Cc1c(O)cc(CCc2ccccc2)c(C(=O)O)c1O |  | 100 µM (≈ 39.5 µg/mL) | 100 µM (≈ 39.5 µg/mL) | 100 µM (≈ 39.5 µg/mL) | 100 µM (≈ 39.5 µg/mL) | 100 µM (≈ 39.5 µg/mL) | 100 µM (≈ 39.5 µg/mL) | > 50 µM | > 50 µM | 4.00 | 4.00 | inactive
C/C=C1\NC(=O)[C@H](Cc2ccccc2)NC(=O)[C@@H](C(C)C)NC(=O)[C@@H](C(C)CC)NC(=O)[C@H](NC(=O)[C@H](NC(=O)[C@H](CCCN)NC(=O)[C@@H]2CCCN2C(=O)[C@H](NC(=O)[C@@H](NC(=O)[C@@H](NC(=O)[C@H](NC(=O)CCCC(C)C)C(C)C)C(C)O)C(C)C)C(C)C)C(C)CC)C(C)OC(=O)[C@H](C(C)C)NC1=O (some centres not stated) | 5.37 |  |  |  |  |  |  |  |  |  |  | 
CC(C)=CCC/C(C)=C/Cc1c(O)cc(CCc2ccccc2)cc1O |  | 25 µM (≈ 8.76 µg/mL) | 6.3 µM (≈ 2.21 µg/mL) | 25 µM (≈ 8.76 µg/mL) | 12.5 µM (≈ 4.38 µg/mL) | 12.5 µM (≈ 4.38 µg/mL) | 12.5 µM (≈ 4.38 µg/mL) | > 50 µM | > 50 µM |  | 4.30 | inactive
COc1ccc(-c2coc3cc(O)c(C/C=C(\C)CCC=C(C)C)c(O)c3c2=O)cc1O |  | 100 µM (≈ 43.7 µg/mL) | 100 µM (≈ 43.7 µg/mL) | 25 µM (≈ 10.9 µg/mL) | 50 µM (≈ 21.8 µg/mL) | 25 µM (≈ 10.9 µg/mL) | 12.5 µM (≈ 5.46 µg/mL) | > 50 µM | > 50 µM | 4.30 | 4.30 | 
C=C(C)[C@H]1Cc2c(ccc3c2O[C@@H]2COc4cc(OC)c(OC)cc4[C@@H]2C3=O)O1 [ROTENONE] | 6.52 |  |  |  |  |  |  |  |  |  |  | 
COc1cc(CCc2ccccc2)c(C(=O)O)c(O)c1CC=C(C)C [AMORFRUTIN A] |  | 50 µM (≈ 17 µg/mL) | 6.3 µM (≈ 2.14 µg/mL) | 100 µM (≈ 34 µg/mL) | 25 µM (≈ 8.51 µg/mL) | 50 µM (≈ 17 µg/mL) | 25 µM (≈ 8.51 µg/mL) | > 50 µM | > 50 µM |  | 4.30 | inactive
CC(C)=CCC/C(C)=C/Cc1c(O)cc(/C=C\c2ccccc2)cc1O |  | 100 µM (≈ 34.8 µg/mL) | 100 µM (≈ 34.8 µg/mL) | 100 µM (≈ 34.8 µg/mL) | 100 µM (≈ 34.8 µg/mL) | 100 µM (≈ 34.8 µg/mL) | 100 µM (≈ 34.8 µg/mL) | > 50 µM | > 50 µM | 4.00 | 4.00 | inactive
COc1cc(CCc2ccccc2)c(C(=O)O)c(O)c1C/C=C(/C)CCC=C(C)C |  | 12.5 µM (≈ 5.11 µg/mL) | 12.5 µM (≈ 5.11 µg/mL) | 6.3 µM (≈ 2.57 µg/mL) | 6.3 µM (≈ 2.57 µg/mL) | 6.3 µM (≈ 2.57 µg/mL) | 6.3 µM (≈ 2.57 µg/mL) | > 50 µM | > 50 µM | 4.00 | 4.00 | inactive
COc1cc2c(cc1OC)[C@@H]1C(=O)c3c(O)cc4c(c3O[C@@H]1CO2)C=CC(C)(C)O4 [TOXICAROL] | 6.70 |  |  |  |  |  |  |  |  |  |  | 
C=C(C)[C@@H](O)CC/C(C)=C/Cc1c(O)cc(CCc2ccccc2)c(C(=O)O)c1O |  |  |  |  |  |  |  |  |  |  |  | inactive
COc1cc2c(cc1OC)[C@@H]1C(=O)c3ccc(O)c(CC=C(C)C)c3O[C@@H]1CO2 [ROTENONIC ACID] | 6.22 |  |  |  |  |  |  |  |  |  |  | 
CC(C)=CCC/C(C)=C/Cc1c(O)ccc(C(=O)/C=C/c2ccc(O)cc2)c1O [XANTHOANGELOL] |  | 25 µM (≈ 9.81 µg/mL) | 3.1 µM (≈ 1.22 µg/mL) | 12.5 µM (≈ 4.91 µg/mL) | 6.3 µM (≈ 2.47 µg/mL) | 12.5 µM (≈ 4.91 µg/mL) | 3.1 µM (≈ 1.22 µg/mL) | > 50 µM | > 50 µM | 4.60 | 4.60 | 

Reference: ChEMBL document CHEMBL4004808, “Antibacterial and Cytotoxic Phenolic Metabolites from the Fruits of Amorpha fruticosa” (J Nat Prod, 2017)
